From ChEMBL document CHEMBL4130408, “Photoactivation provides a mechanistic explanation for pan-assay interference behaviour of 2-aminopyrroles in lipoxygenase inhibition” (Eur J Med Chem, 2017)
The source made the active and inactive calls. No cut-off for these calls is given here.

Key:
HCC-1.2 [1] = assay: Cytotoxicity against human HCC1.2 cells assessed as growth inhibition after 48 hrs by neutral red assay; format: functional; settings: for CC50: HCC-1.2, 48 h, read-out: LD50 (the source's name)
Summary of the method: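 HCC-1.2 hepatocarcinoma cells grown in RPMI1640 with 10% heat-inactivated FCS at 37 °C, 5% CO2. 2 × 10^5 cells/well seeded and grown 48 h. Viable cells quantified by neutral red (50 μg/mL) uptake from serum-free medium over 2 h. Dye dissolved in 1% acetic acid/70% ethanol, read as absorbance 560 minus 620 nm. Triplicate wells; three to five independent experiments; LD50 reported.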

HCC-1.2 [2] = assay: Photocytotoxicity against human HCC1.2 cells assessed as decrease in cell viability preincubated with day light for 10 mins measured after 48 hrs by neutral red assay; format: functional, cell-based
HCC-1.2 [3] = assay: Photocytotoxicity against human HCC1.2 cells assessed as decrease in cell viability preincubated with UV light at 365 nm for 10 mins measured after 48 hrs by neutral red assay; format: functional, cell-based
[4] = target: T1, Polyunsaturated fatty acid lipoxygenase ALOX15 (Homo sapiens) (UniProt P16050); assay: Inhibition of recombinant human 15-LOX-1 expressed in Escherichia coli BL21(DE3) assessed as residual activity at 50 uM using linoleic acid as substrate preincubated for 10 mins followed by substrate addition
T1 sequence (whole entry): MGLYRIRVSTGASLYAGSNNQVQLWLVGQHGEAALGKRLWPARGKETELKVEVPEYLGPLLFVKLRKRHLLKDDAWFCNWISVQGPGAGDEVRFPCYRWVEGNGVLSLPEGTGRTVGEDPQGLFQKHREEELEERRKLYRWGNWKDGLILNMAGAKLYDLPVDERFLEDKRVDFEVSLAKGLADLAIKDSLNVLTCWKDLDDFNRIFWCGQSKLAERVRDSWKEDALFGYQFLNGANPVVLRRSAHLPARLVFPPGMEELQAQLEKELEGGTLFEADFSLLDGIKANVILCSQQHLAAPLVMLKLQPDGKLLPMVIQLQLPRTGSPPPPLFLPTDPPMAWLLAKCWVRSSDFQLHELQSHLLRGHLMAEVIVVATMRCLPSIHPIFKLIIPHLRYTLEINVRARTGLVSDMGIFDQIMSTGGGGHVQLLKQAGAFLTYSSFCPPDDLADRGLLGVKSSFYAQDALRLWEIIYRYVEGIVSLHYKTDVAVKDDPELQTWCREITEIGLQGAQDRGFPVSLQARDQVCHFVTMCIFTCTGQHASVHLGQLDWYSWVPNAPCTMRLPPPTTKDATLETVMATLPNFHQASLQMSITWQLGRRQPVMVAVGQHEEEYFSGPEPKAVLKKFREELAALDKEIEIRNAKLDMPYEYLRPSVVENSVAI
Summary of the method: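 h-15-LOX-1 (1:100 enzyme stock, 1:400 final) preincubated 10 min at room temperature with inhibitor in 25 mM HEPES pH 7.4, then linoleic acid added to 25 µM final (inhibitor 50 µM final). 13(S)-HpODE formation read as A234 over time, rate taken from linear part within first 16 min; no-inhibitor = 100%, no-enzyme = 0%. Triplicate.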

[5] = target: T2, Polyunsaturated fatty acid lipoxygenase ALOX15 (Homo sapiens, UniProt P16050); assay: Inhibition of recombinant human 15-LOX-1 expressed in Escherichia coli BL21(DE3) using linoleic acid as substrate preincubated for 10 mins followed by substrate addition
T2 sequence (P16050 whole entry): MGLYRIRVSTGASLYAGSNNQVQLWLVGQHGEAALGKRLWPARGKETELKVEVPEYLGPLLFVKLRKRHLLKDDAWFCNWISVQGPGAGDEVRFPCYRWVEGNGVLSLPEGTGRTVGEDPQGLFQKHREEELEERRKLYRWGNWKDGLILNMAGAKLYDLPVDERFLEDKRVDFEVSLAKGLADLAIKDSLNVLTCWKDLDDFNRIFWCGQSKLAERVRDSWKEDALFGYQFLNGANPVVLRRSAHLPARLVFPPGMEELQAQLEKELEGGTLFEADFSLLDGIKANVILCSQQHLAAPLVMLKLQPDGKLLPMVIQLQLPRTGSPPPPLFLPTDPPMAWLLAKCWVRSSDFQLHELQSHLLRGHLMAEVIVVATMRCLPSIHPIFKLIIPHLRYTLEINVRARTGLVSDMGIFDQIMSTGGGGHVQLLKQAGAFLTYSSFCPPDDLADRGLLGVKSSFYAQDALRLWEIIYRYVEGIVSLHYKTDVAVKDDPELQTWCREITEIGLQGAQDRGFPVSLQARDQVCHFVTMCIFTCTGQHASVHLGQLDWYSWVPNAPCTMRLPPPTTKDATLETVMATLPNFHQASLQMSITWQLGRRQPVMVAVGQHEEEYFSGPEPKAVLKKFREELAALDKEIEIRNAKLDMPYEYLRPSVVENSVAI

[6] = target: T1, Polyunsaturated fatty acid lipoxygenase ALOX15 (Homo sapiens); assay: Uncompetitive inhibition of recombinant human 15-LOX-1 expressed in Escherichia coli BL21(DE3) assessed as enzyme apparent Vmax at 8 uM using linoleic acid as substrate preincubated for 10 mins followed by substrate addition by Lineweaver-Burk plot analysis (reference value: 106.10 +/- 40.95 abs/hr)
[7] = target: T1, Polyunsaturated fatty acid lipoxygenase ALOX15 (Homo sapiens); assay: Uncompetitive inhibition of recombinant human 15-LOX-1 expressed in Escherichia coli BL21(DE3) assessed as enzyme apparent Vmax at 6 uM using linoleic acid as substrate preincubated for 10 mins followed by substrate addition by Lineweaver-Burk plot analysis (reference value: 106.10 +/- 40.95 abs/hr)
[8] = target: T1, Polyunsaturated fatty acid lipoxygenase ALOX15 (Homo sapiens); assay: Inhibition of recombinant human 15-LOX-1 expressed in Escherichia coli BL21(DE3) at 15 uM preincubated in light followed by measuring UV absorbance of 13(S)-HpODE at 234 nm over 16 mins; settings: TDE = time-dependent effect
Summary of the method: (§1)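 Light-sensitivity test: h-15-LOX-1 preincubated with inhibitor for 2, 5 and 10 min under daylight, 365 nm UV irradiation or darkness, in triplicate. Linoleic acid conversion to 13(S)-HpODE then followed at 234 nm over 16 min, relative to a no-inhibitor positive control. Buffer 25 mM HEPES pH 7.4. Experiments repeated at least twice.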

[9] = target: T1, Polyunsaturated fatty acid lipoxygenase ALOX15 (Homo sapiens); assay: Inhibition of recombinant human 15-LOX-1 expressed in Escherichia coli BL21(DE3) at 15 uM preincubated with UV light at 365 nm followed by measuring UV absorbance of 13(S)-HpODE at 234 nm over 16 mins; settings: TDE = time-dependent effect; summary of the method: as §1
[10] = target: T1, Polyunsaturated fatty acid lipoxygenase ALOX15 (Homo sapiens); assay: Inhibition of recombinant human 15-LOX-1 expressed in Escherichia coli BL21(DE3) at 15 uM preincubated with UV light at 254 nm for 2 to 10 mins followed by measuring UV absorbance of 13(S)-HpODE at 234 nm over 16 mins
Summary of the method: (§2)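 254 nm UV irradiation used as a control during preincubation of h-15-LOX-1 with inhibitor. Activity was then read as 13(S)-HpODE absorbance at 234 nm over 16 min, against a no-inhibitor control. Assay buffer 25 mM HEPES pH 7.4.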

[11] = target: T1, Polyunsaturated fatty acid lipoxygenase ALOX15 (Homo sapiens); assay: Inhibition of recombinant human 15-LOX-1 expressed in Escherichia coli BL21(DE3) assessed as residual activity at 15 uM preincubated in darkness followed by measuring UV absorbance of 13(S)-HpODE at 234 nm over 16 mins; summary of the method: as §1
[12] = target: T1, Polyunsaturated fatty acid lipoxygenase ALOX15 (Homo sapiens); assay: Inhibition of recombinant human 15-LOX-1 expressed in Escherichia coli BL21(DE3) assessed as residual activity at 10 uM preincubated in darkness followed by measuring UV absorbance of 13(S)-HpODE at 234 nm over 16 mins; summary of the method: as §1
HCC-1.2 [13] = assay: Photocytotoxicity against human HCC1.2 cells assessed as decrease in cell viability at 1 to 10 uM preincubated with day light for 10 mins measured after 48 hrs by neutral red assay; format: functional, cell-based
HCC-1.2 [14] = assay: Photocytotoxicity against human HCC1.2 cells assessed as growth inhibition at 1 to 10 uM after day light irradiation for 10 mins; format: functional, cell-based
[15] = target: T1, Polyunsaturated fatty acid lipoxygenase ALOX15 (Homo sapiens); assay: Inhibition of recombinant human 15-LOX-1 expressed in Escherichia coli BL21(DE3) at 10 uM preincubated in light followed by measuring UV absorbance of 13(S)-HpODE at 234 nm over 16 mins; settings: TDE = time-dependent effect; summary of the method: as §1
[16] = target: T1, Polyunsaturated fatty acid lipoxygenase ALOX15 (Homo sapiens); assay: Inhibition of recombinant human 15-LOX-1 expressed in Escherichia coli BL21(DE3) at 10 uM preincubated with UV light at 254 nm for 2 to 10 mins followed by measuring UV absorbance of 13(S)-HpODE at 234 nm over 16 mins; summary of the method: as §2
[17] = target: T1, Polyunsaturated fatty acid lipoxygenase ALOX15 (Homo sapiens); assay: Inhibition of recombinant human 15-LOX-1 expressed in Escherichia coli BL21(DE3) at 10 uM preincubated with UV light at 365 nm followed by measuring UV absorbance of 13(S)-HpODE at 234 nm over 16 mins; settings: TDE = time-dependent effect; summary of the method: as §1
HCC-1.2 [18] = assay: Photocytotoxicity against human HCC1.2 cells assessed as decrease in cell viability at 1 to 10 uM preincubated with UV light at 365 nm for 10 mins measured after 48 hrs by neutral red assay; format: functional, cell-based
HCC-1.2 [19] = assay: Photocytotoxicity against human HCC1.2 cells assessed as decrease in cell viability at 0.4 to 10 uM preincubated with day light for 10 mins measured after 48 hrs by neutral red assay; format: functional, cell-based
[20] = compound: Nc1[nH]c(C(=O)c2ccccc2)c(-c2ccc(Cl)cc2Cl)c1C(=O)c1ccc(Cl)c(Cl)c1; assay: Uncompetitive inhibition of recombinant human 15-LOX-1 expressed in Escherichia coli BL21(DE3) assessed as apparent Km for substrate at 8 uM using linoleic acid as substrate preincubated for 10 mins followed by substrate addition by Lineweaver-Burk plot analysis (reference value: 32.67 +/- 12.23 uM)
[21] = compound: Nc1[nH]c(C(=O)c2ccccc2)c(-c2ccc(Cl)cc2Cl)c1C(=O)c1ccc(Cl)c(Cl)c1; assay: Uncompetitive inhibition of recombinant human 15-LOX-1 expressed in Escherichia coli BL21(DE3) assessed as apparent Km for substrate at 6 uM using linoleic acid as substrate preincubated for 10 mins followed by substrate addition by Lineweaver-Burk plot analysis (reference value: 32.67 +/- 12.23 uM)

## Nc1[nH]c(C(=O)c2ccccc2)c(-c2ccc(F)cc2F)c1C(=O)c1cccc(Cl)c1
HCC-1.2 [1]
  Activity: Dose-dependent effect
  CC50: 990 nM
HCC-1.2 [2]
  Activity: inactive
HCC-1.2 [3]
  Activity: inactive

## Nc1[nH]c(C(=O)c2ccccc2)c(-c2ccc(Cl)cc2Cl)c1C(=O)c1ccc(Cl)c(Cl)c1
[4]
  Activity: 40.8%
[5]
  IC50: 12800 nM
[6]
  Vmax(app): 47.2 abs/hr
[7]
  Vmax(app): 68.2 abs/hr
HCC-1.2 [1]
  Activity: Dose-dependent effect
  CC50: 550 nM
[8]
  inhibition: Tde
[9]
  inhibition: Tde
[10]
  inhibition: inactive
[11]
  Activity: 80%

## Nc1[nH]c(C(=O)c2ccccc2)c(-c2ccc(Cl)cc2Cl)c1C(=O)c1cccc(Cl)c1
[12]
  Activity: 80%
[5]
  IC50: 6900 nM
HCC-1.2 [13]
  Activity: Active
HCC-1.2 [1]
  Activity: Dose-dependent effect
  CC50: 690 nM
HCC-1.2 [14]
  Activity: Active
[15]
  inhibition: Tde
[16]
  inhibition: inactive
[17]
  inhibition: Tde
HCC-1.2 [18]
  Activity: Active

## Cc1cccc(C(=O)c2c(N)[nH]c(C(=O)c3ccccc3)c2-c2ccc(Cl)cc2Cl)c1
HCC-1.2 [19]
  Activity: Active
[5]
  IC50: > 100000 nM
HCC-1.2 [1]
  Activity: Dose-dependent effect
  CC50: 1040 nM

## Nc1[nH]c(C(=O)c2ccccc2)c(-c2ccc(Cl)cc2Cl)c1C(=O)c1ccc(Cl)cc1
[5]
  IC50: > 100000 nM
HCC-1.2 [1]
  Activity: Dose-dependent effect
  CC50: 1050 nM

## Nc1[nH]c(C(=O)c2ccccc2)c(-c2ccc(O)cc2O)c1C(=O)c1cccc(Cl)c1
[5]
  IC50: 8300 nM
HCC-1.2 [1]
  Activity: Dose-dependent effect
  CC50: 2750 nM

B1: Polyunsaturated fatty acid lipoxygenase ALOX15 (Homo sapiens), P16050 (protein)
chain: MGLYRIRVSTGASLYAGSNNQVQLWLVGQHGEAALGKRLWPARGKETELKVEVPEYLGPLLFVKLRKRHLLKDDAWFCNWISVQGPGAGDEVRFPCYRWVEGNGVLSLPEGTGRTVGEDPQGLFQKHREEELEERRKLYRWGNWKDGLILNMAGAKLYDLPVDERFLEDKRVDFEVSLAKGLADLAIKDSLNVLTCWKDLDDFNRIFWCGQSKLAERVRDSWKEDALFGYQFLNGANPVVLRRSAHLPARLVFPPGMEELQAQLEKELEGGTLFEADFSLLDGIKANVILCSQQHLAAPLVMLKLQPDGKLLPMVIQLQLPRTGSPPPPLFLPTDPPMAWLLAKCWVRSSDFQLHELQSHLLRGHLMAEVIVVATMRCLPSIHPIFKLIIPHLRYTLEINVRARTGLVSDMGIFDQIMSTGGGGHVQLLKQAGAFLTYSSFCPPDDLADRGLLGVKSSFYAQDALRLWEIIYRYVEGIVSLHYKTDVAVKDDPELQTWCREITEIGLQGAQDRGFPVSLQARDQVCHFVTMCIFTCTGQHASVHLGQLDWYSWVPNAPCTMRLPPPTTKDATLETVMATLPNFHQASLQMSITWQLGRRQPVMVAVGQHEEEYFSGPEPKAVLKKFREELAALDKEIEIRNAKLDMPYEYLRPSVVENSVAI
[20]
  Km: 20 µM
[21]
  Km: 24 µM
